Experiment: Toxicity liver stage against HepG2, at 10uM
Assay type: cell-based
Parameters: test concentration 10 uM, cell line HepG2-A16-CD81EGFP
Conditions: human, HepG2-A16-CD81EGFP cells; read-out: INHIBITION
Procedure, shortened: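 Uninfected HepG2-A16-CD81EGFP cells, 3 × 10^3 per well, 1536-well, plated on prespotted compound at 10 μM final, parasite-free screening media added to match infected plates; puromycin 10 μM positive, DMSO 0.5% negative; run in parallel with 48 h PbLuc assay at 37 °C, 5% CO2; viability by CellTiter-Glo luminescence, normalized to controls.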

## CCCc1cc(=O)[nH]c(-n2nc(-c3cccs3)cc2N)n1
  cytotoxicity at 10 µM: 11.2%

## O=C(Nc1ccccc1F)c1nn(C2CCS(=O)(=O)C2)c2c1CCCC2 (stereo unspecified)
  cytotoxicity at 10 µM: 6.17%

## O=C(NCCCN1CCCCC1)c1ccc(-n2ccc3ccccc32)s1
  cytotoxicity at 10 µM: -6.19%

## CC(C(=O)NC1CCN(C)CC1)n1nc(C(F)(F)F)c(Cl)c1C1CC1 (stereo unspecified)
  cytotoxicity at 10 µM: -8.17%

## Cc1cc2c(cc1Cl)C=CC1(CCN(CC(=O)N3CCCC3)CC1)O2
  cytotoxicity at 10 µM: -8.05%

## Fc1ccc(CN2CCCC(c3cc4ncccc4[nH]3)C2)cc1 (stereo unspecified)
  cytotoxicity at 10 µM: -1.87%

## CN1CCC(c2cccc(Cc3ccc(C(F)(F)F)cc3)n2)CC1
  cytotoxicity at 10 µM: 3%

## CN(C(=O)Nc1ccncc1)C1CCN(c2ccc(Cl)cc2)CC1
  cytotoxicity at 10 µM: 1.44%

## O=C(CCn1cncn1)NCC1CCS(=O)(=O)C1 (stereo unspecified)
  cytotoxicity at 10 µM: -48.3%

## O=C(Nc1cncc(Br)c1O)c1ccon1
  cytotoxicity at 10 µM: 15.4%

## CCc1nnc(CNc2ccc(CC(=O)N3CCSCC3)cc2)o1
  cytotoxicity at 10 µM: 7.37%

## CC(OCC1CC1)C(=O)Nc1cccc(C(=O)Nc2ccncc2)c1 (stereo unspecified)
  cytotoxicity at 10 µM: 7.12%

## COc1ccc2c(c1)OCC(CNC1CCc3nc(C)nn3C1)=C2 (stereo unspecified)
  cytotoxicity at 10 µM: 1.84%

## CC(C)(C)n1ncc(NCC(O)c2ccc(F)c(F)c2)c(Cl)c1=O (stereo unspecified)
  cytotoxicity at 10 µM: 54.1%

## COc1ccc(C)cc1CN1CCn2cccc2C1C (stereo unspecified)
  cytotoxicity at 10 µM: 18.3%

## COc1ccsc1C(=O)NC1CCN(c2cccc(F)c2)CC1
  cytotoxicity at 10 µM: 18.3%

## CC(C)CCN(C(=O)Nc1cccc(C(=O)N(C)C)c1)C1CC1
  cytotoxicity at 10 µM: -14.2%

## CN(CCOc1ccccc1)C(=O)Nc1cccn(C)c1=O
  cytotoxicity at 10 µM: -11.3%

## COCC(=O)NC(C)c1sc(-c2ccccc2F)nc1C (stereo unspecified)
  cytotoxicity at 10 µM: 5.41%

## CC(C)c1ccc(/C=C/CC(=O)NC2CCN(C(N)=O)CC2)cc1
  cytotoxicity at 10 µM: 7.1%

## Cc1cc(CN(C)CCN(C)c2ccccc2)no1
  cytotoxicity at 10 µM: -4.65%

## CCSCCC(C)N(C)C(=O)c1ccc(C)o1 (stereo unspecified)
  cytotoxicity at 10 µM: -3.75%

## CCNc1ccnc(CN2CCCC2C(=O)Nc2nccs2)c1 (stereo unspecified)
  cytotoxicity at 10 µM: 4.32%

## Cc1cnn(CCNCc2ccc(OCc3cscn3)cc2)c1
  cytotoxicity at 10 µM: -5.48%

## Cc1cccc2c1OCCCC2NCc1nnc2n1CCCCC2 (stereo unspecified)
  cytotoxicity at 10 µM: -0.699%

## Cc1nn(C)c(N(C)C)c1CNCC(O)COc1cccc(F)c1 (stereo unspecified)
  cytotoxicity at 10 µM: 6.2%

## COc1ccc(-c2nnc(SC(C)C(=O)NC(C)(C)C)[nH]2)c(OC)c1 (stereo unspecified)
  cytotoxicity at 10 µM: 66.5%

## CC(Cn1cccn1)NCc1nc(-c2cccnc2)no1 (stereo unspecified)
  cytotoxicity at 10 µM: -0.813%

## CCOCc1ccccc1NC(=O)NCC(C)(O)c1cc(C)oc1C (stereo unspecified)
  cytotoxicity at 10 µM: -1.48%

## COc1cccc(CNc2cc(C)nc(-c3ccncc3)n2)c1OC
  cytotoxicity at 10 µM: 46.5%

## O=S(=O)(N1CCCC1)N1CCc2sccc2C1
  cytotoxicity at 10 µM: 1.7%

## CN(Cc1cccnc1)C(CO)c1cccc(Br)c1 (stereo unspecified)
  cytotoxicity at 10 µM: -5.37%

## CC(SCC(=O)N(C)CC(=O)NC1CC1)c1ccccc1F (stereo unspecified)
  cytotoxicity at 10 µM: -2.49%

## NCc1ccnc(Oc2ccc(F)cc2)c1
  cytotoxicity at 10 µM: 12.4%

## CN(Cc1c(F)cccc1Cl)C(=O)CN(C)C1CCc2ccccc21 (stereo unspecified)
  cytotoxicity at 10 µM: 11.3%

## CCN(c1ccc(C(=O)NCc2cc[nH]n2)cc1)C(C)C
  cytotoxicity at 10 µM: 11.9%

## COCCCN1CCCN(C(C)C(=O)Nc2cccc(I)c2)CC1 (stereo unspecified)
  cytotoxicity at 10 µM: -8.34%

## CCc1nc(CN2CCCN(c3ncnc4ccccc34)CC2)no1
  cytotoxicity at 10 µM: 43.6%

## CC(NC(=O)c1cc(-c2cccc(Cl)c2)no1)C(=O)N1CCCC1 (stereo unspecified)
  cytotoxicity at 10 µM: 3.59%

## CS(=O)(=O)N1C[C@H]2CN(CC3CC3)C(=O)[C@H]2C1
  cytotoxicity at 10 µM: 6.53%

## CC(C)N1CCCN(c2nc(-c3cccnc3)nc3c2cnn3C)CC1
  cytotoxicity at 10 µM: 28.2%

## CCc1nc(C)cc(N2CCCC(C(=O)c3ccc(OC)cc3C)C2)n1 (stereo unspecified)
  cytotoxicity at 10 µM: 9.99%

## CCN(CC)C(=O)[C@@H]1C[C@@H](n2cc(-c3ccccn3)nn2)CN1
  cytotoxicity at 10 µM: 9.63%

## CC(C)c1nc(CN2CCc3onc(-c4cccc(F)c4)c3C2)no1
  cytotoxicity at 10 µM: 5.56%

## c1ccc(C2CCCN(c3ncnc4c3CCNC4)CC2)cc1 (stereo unspecified)
  cytotoxicity at 10 µM: 58.5%

## Cc1noc(-c2ccnc(Oc3cccc(CN4CCCC4)c3F)c2)n1
  cytotoxicity at 10 µM: -7.07%

## Cc1cc2c(N3CCCC(OCc4cccnc4)C3)ncnc2s1 (stereo unspecified)
  cytotoxicity at 10 µM: 39%

## O=C(NC1CCCCC1)N1CCC(n2cc(-c3ccccn3)nn2)CC1
  cytotoxicity at 10 µM: 4.49%

## CC(C)CCC1=NC2(CCN(C(=O)CN3CCCC3=O)CC2)C(=O)N1
  cytotoxicity at 10 µM: -3.07%

## Cc1nc(C)c(-c2ccn(CC(=O)Nc3cnn(C)n3)n2)s1
  cytotoxicity at 10 µM: 74%

## COc1cc(N2CCCC(CO)(Cc3ccccc3F)C2)ncn1 (stereo unspecified)
  cytotoxicity at 10 µM: 45.7%

## O=C(c1coc(COc2cccc3cnccc23)n1)N1CCCCCC1
  cytotoxicity at 10 µM: -128%

## CC1(C)CNC(=O)c2nc(CCCN3CCCC3)[nH]c2C1
  cytotoxicity at 10 µM: -12.4%

## CCCn1ncc(CN2CCCC(C(=O)c3ccc(SC)cc3)C2)c1C (stereo unspecified)
  cytotoxicity at 10 µM: -3.25%

## Cc1csc2ncnc(N3CCC(Cn4cc(C(C)(C)O)nn4)CC3)c12
  cytotoxicity at 10 µM: 49.2%

## OCC1(CCOc2ccccc2)CCCN(c2ccc(Cl)cn2)C1 (stereo unspecified)
  cytotoxicity at 10 µM: 7.52%

## CSCC(=O)N1CCCN(c2ccccc2C)CC1
  cytotoxicity at 10 µM: 8.14%

## Cc1ncc(C)c(N2CCCC(CO)(Cc3cccc(Cl)c3)C2)n1 (stereo unspecified)
  cytotoxicity at 10 µM: 59.4%

## Cc1nc(N2CC[C@@H](NC(=O)c3cnccn3)[C@H](O)C2)c2ccsc2n1
  cytotoxicity at 10 µM: 38.6%

## CCCOc1ccc(CNc2cncc(-n3cccn3)n2)cc1
  cytotoxicity at 10 µM: 11.7%

## CC(C)OCc1cccc(CNc2cnn(C)c(=O)c2Cl)c1
  cytotoxicity at 10 µM: 29.5%

## c1nc(N2CCCC(Cn3cncn3)C2)c2sccc2n1 (stereo unspecified)
  cytotoxicity at 10 µM: 6.74%

## CC1CN(CC2CCCC2)CCN1c1ccc2nncn2n1 (stereo unspecified)
  cytotoxicity at 10 µM: 6.36%

## c1ccc2sc(CN3CCOC(Cn4cncn4)C3)nc2c1 (stereo unspecified)
  cytotoxicity at 10 µM: -0.489%

## CNC(=O)[C@@H]1C[C@H]2CN(Cc3c(C)noc3C)C[C@H]2N1C(C)C
  cytotoxicity at 10 µM: -107%

## CN(C)CCOCC1CN(Cc2cccc(F)c2)Cc2nccn2C1 (stereo unspecified)
  cytotoxicity at 10 µM: -131%

## c1ccc(-c2ccc(C3CNCCO3)nc2)cc1 (stereo unspecified)
  cytotoxicity at 10 µM: 2.36%

## CCn1ncc2c1C(COCC1CC1)CN(c1ccc(C)nn1)C2 (stereo unspecified)
  cytotoxicity at 10 µM: 11.4%

## Cc1cccc(CN2CCO[C@H]3[C@@H](OCc4ccncc4)CC[C@@H]32)n1
  cytotoxicity at 10 µM: -85.4%

## O=C(c1ccco1)N1CC[C@@H]2O[C@@H](COCCN3CCCC3)CC[C@@H]21
  cytotoxicity at 10 µM: -76.8%

## COc1ccc(CN2C[C@@H]3OCCN(CCN4CCCC4)[C@@H]3C2)cc1
  cytotoxicity at 10 µM: -82.4%

## Clc1cccc(C[C@@H]2NCCC[C@@H]2Nc2ccccc2)c1
  cytotoxicity at 10 µM: 89.3%

## N#Cc1ccc(N2CCCC3(CCN(c4cccnc4)CC3)C2)cc1
  cytotoxicity at 10 µM: 55.5%

## O=S(=O)(c1cccs1)N1CCCC2(COCCN(c3cccnc3)C2)C1 (stereo unspecified)
  cytotoxicity at 10 µM: -78.5%

## COc1cccc(CN2CCc3nc(C(=O)NCC(C)C)sc3CC2)c1
  cytotoxicity at 10 µM: 16.8%

## Cc1noc(C)c1CN1Cc2ccnn2CC(C(=O)NCC2CC2)C1 (stereo unspecified)
  cytotoxicity at 10 µM: -69.2%

## COc1cc(N2C[C@H]3CN(Cc4ccccn4)C[C@H]3C2)ncn1
  cytotoxicity at 10 µM: -96.3%

## c1ccc2c(c1)N(CC1CCOC1)CC21CCN(c2cnccn2)CC1 (stereo unspecified)
  cytotoxicity at 10 µM: -94.7%

## O=C1CC[C@H]2[C@H](CCN2S(=O)(=O)C2CC2)N1CCN1CCCC1
  cytotoxicity at 10 µM: -88.9%

## c1cnc(N2CCC3(CC2)CN(CC2CC2)c2ccccc23)nc1
  cytotoxicity at 10 µM: 19.9%

## CC(C)CS(=O)(=O)N1C[C@@H]2C[C@H](C(=O)N3CCOCC3)[C@H](C1)O2
  cytotoxicity at 10 µM: -2.71%
